# APJ agonist – APJ receptor agonism. CHO-K1 APJ PathHunter beta-arrestin, luminescence; 0% DMSO wells, 100% apelin. activation, % at 20 µM. AID 2520. 0.11% of 330,000 active. P35414;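 active = activation more than six SD over the plate average, tested at 20 µM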
#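 Test system: CHO-K1 APJ beta-arrestin complementation cell line | Compound: Single test compound dose, 20 µM final, 1% DMSO | Incubation: Compound 90 min 25 °C, reagent 1 h | Measured by: beta-gal luminescence | Read-out basis: APJ–arrestin association signal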
# APJ antagonist – APJ receptor antagonism. P35414. CHO-K1 APJ beta-arrestin complementation, luminescence. 0.32% of 330,000 active. inhibition, % at 20 µM. AID 2521;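 active = inhibition above about 40% at 20 µM, limit read from the data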;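 also: cells challenged with 10 nM apelin-13 agonist together with compound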
# CCR6 antagonist – antagonists of human CCR6 receptor. AID 493098. inhibition, % at 20 µM. CHO-K1 CCR6 PathHunter beta-arrestin, luminescence, CCL20-stimulated. P51684. 0.49% of 340,000 active;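 active = compounds whose inhibition of the agonist-driven luminescence signal at 20 µM reaches about 50%, limit read from the data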;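 also: cells stimulated with CCL20 at 14 nM final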
# Target sequence (P51684 whole entry, looked up): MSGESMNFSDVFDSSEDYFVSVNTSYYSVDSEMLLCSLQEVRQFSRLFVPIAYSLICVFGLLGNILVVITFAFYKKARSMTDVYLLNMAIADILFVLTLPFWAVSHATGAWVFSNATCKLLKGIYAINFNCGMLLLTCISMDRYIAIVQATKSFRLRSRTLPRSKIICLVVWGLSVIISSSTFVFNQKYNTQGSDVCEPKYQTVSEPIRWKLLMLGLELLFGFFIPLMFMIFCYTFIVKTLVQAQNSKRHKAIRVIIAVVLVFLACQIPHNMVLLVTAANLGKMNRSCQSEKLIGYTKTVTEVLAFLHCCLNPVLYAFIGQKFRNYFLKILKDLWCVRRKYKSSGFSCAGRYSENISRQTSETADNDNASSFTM
# CXCR6 block – blocks human CXCR6 beta-arrestin recruitment; CHO-K1 PathHunter CXCR6 beta-arrestin, luminescence; 0.36% of 360,000 active; inhibition, % at 20 µM; O00574; in the data active = inhibition above about 34%, passing the limit was not always enough;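 also: antagonist mode with CXCL16 agonist at 10 nM final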
# EBI2 antag – antagonists of human EBI2 receptor. P32249. EBI2 beta-arrestin recruitment, luminescence, 7a,25-OHC stimulated. inhibition, % at 5 µM. 0.81% of 360,000 active. AID 651636; in the data active = inhibition above about 38%;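 also: enzyme fragment complementation signal reports receptor beta-arrestin coupling in cells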
# APJ ag confirm – APJ receptor agonism confirmation | 10% of 310 active | CHO-K1 APJ PathHunter beta-arrestin, luminescence | activation, % at 20 µM | shares compounds with APJ agonist;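 active = activation above 40%, taking the highest of four retests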
# APJ antag conf – confirmation of human APJ apelin receptor antagonists; APJ beta-arrestin recruitment, luminescence, antagonist mode; shares compounds with APJ antagonist; inhibition, % at 20 µM; 66% of 950 active; in the data active = inhibition above about 50%
# CXCR6 confirm – confirmation of human CXCR6 receptor antagonists; 65% of 700 active; shares compounds with CXCR6 block; AID 602409; CHO-K1 CXCR6 PathHunter beta-arrestin, luminescence; inhibition, % at 20 µM;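 active = mean inhibition over four retests above 40%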;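 also: receptor stimulated with 10 nM CXCL16 agonist; beta-galactosidase fragment complementation upon beta-arrestin recruitment to receptor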
# EBI2 antag conf – EBI2 (human) antagonism, single concentration confirmation; 29% of 2,400 active; shares compounds with EBI2 antag; inhibition, % at 5 µM; EBI2 beta-arrestin luminescence, 7a,25-OHC antagonism; AID 651997;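 active = inhibition of at least 50%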
# EBI2 agonist – activates EBI2, counter-screen for EBI2 antagonists; activation, % at 5 µM; shares compounds with EBI2 antag; EBI2-expressing cells, agonist mode, luminescence, 60 min; 0% vehicle, 100% 7α,25-dihydroxycholesterol control; AID 652000; 2,400 tested, under 10 active;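 active = activation of at least 50%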
# bGal cs – inhibits E. coli beta-galactosidase, counter-screen for EBI2 antagonists; shares compounds with EBI2 antag; purified beta-galactosidase, luminescent Galacton Star, 15 min; inhibition, % at 5 µM; 1% of 2,400 active; AID 652176;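 active = replicate-average signal at least 3 plate SD below neutral wells, shown as high inhibition, flagging enzyme-inhibiting false positives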;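 also: higher means stronger loss of beta-gal luminescence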
# Numbers stand for hits; - = inactive; . = no result shown. Shown are actives, neighbours in structure and some others; about 1.5% of the full set was active somewhere.
SMILES,APJ agonist,APJ antagonist,CCR6 antagonist,CXCR6 block,EBI2 antag,others
CC(=O)O[C@H]1CC[C@@]2(C)C(=CC[C@@H]3[C@@H]2CC[C@]2(C)C(=O)CC[C@@H]32)C1,-,-,-,-,-,
Cc1ccccc1-n1c(/C=C/c2ccccn2)nc2ccccc2c1=O,-,-,-,-,-,
CCOc1ccc(N2C(=O)/C(=C/c3ccco3)C(=O)NC2=S)cc1,-,-,79,58,-,
CN1C(=O)C(=Cc2ccc(N3CCOCC3)o2)C(=O)N(C)C1=O,-,-,-,-,-,
CC(=O)O/C(=C1\CC2C3CC=C4CC(OC(C)=O)CCC4(C)C3CCC2(C)C1=O)C(F)(F)F (stereo unspecified),.,.,83,62,-,
CSc1ncc(/C=C2/C(=O)NC(=O)N(c3ccc(C)cc3)C2=O)cn1,-,-,-,-,-,
Nc1c(C(=O)OCc2ccccc2)c2nc3ccccc3nc2n1Cc1cccs1,-,63,-,-,50,APJ antag conf=-;EBI2 antag conf=-;EBI2 agonist=-;bGal cs=-
CN1C(=O)C(=Cc2ccc(N3CCCCCC3)o2)C(=O)N(C)C1=S,-,47,-,-,-,APJ antag conf=79
COC(=O)[C@@H]1[C@@H](C(=O)OC)C2(c3ccccc3-c3ccccc32)N(c2ccc(Cl)cc2)N1C#N,-,-,-,-,45,
COC(=O)C[C@]1(C(=O)OC)CN(C#N)N(c2ccc(Cl)cc2)C12c1ccccc1-c1ccccc12,-,-,-,-,-,
Cc1ccc(N2C(=O)NC(=O)/C(=C/c3cnn(-c4ccc(C)cc4)c3)C2=O)cc1,-,-,-,43,-,
CCOc1cc2[nH]c(=S)n(CCCC(=O)N3CCC4(CC3)OCCO4)c(=O)c2cc1OCC,35,-,-,-,-,APJ ag confirm=-
CCCCn1c(NC(=O)c2ccc(Br)o2)c(C(=O)OCC)c2nc3ccccc3nc21,-,63,-,-,-,
CCOC(=O)[C@]12Cc3ccccc3[C@H]1N(CCC(=O)OC)C(=O)c1cc(OC)ccc12,.,.,.,-,-,
CN1C2CCC1/C(=C/c1ccccn1)C(=O)/C2=C\c1ccccn1,.,.,-,38,-,
CCc1ccc(N2C(=O)NC(=O)/C(=C\C=C\c3ccco3)C2=O)cc1,-,-,-,-,-,
COc1ccc(C(SCC(NC(=O)OCc2ccccc2)C(=O)O)c2ccc(OC)cc2)cc1 (stereo unspecified),.,.,.,-,-,
COC(=O)C1=C(C(=O)OC)C2OC1c1cc3ccccc3cc12,.,.,109,85,-,CXCR6 confirm=91
CC[C@@H]1C=CC=CC[C@H](C)[C@@H](O)[C@@H](C)C(=O)[C@H](C)[C@@H](O)[C@H](C)C(=O)[C@H](C)[C@@H](O)[C@H](C)C=CC(=O)O[C@H]2[C@@H](C)[C@@H](CC1)O[C@@]1(CC[C@@H](C)[C@@H](C[C@H](C)O)O1)[C@@H]2C,-,-,.,.,.,
CCOC(=O)[C@]12Cc3cc(Cl)ccc3[C@H]1N(C(C)C)C(=O)c1ccccc12,.,.,.,-,-,
O=C(CN1CCCCC1)c1cccc(Br)c1,-,-,68,-,-,
CC1=C(O)C(=O)C=C2C1=CC=C1C2(C)CCC2(C)C3CC(C)(C(=O)O)CCC3(C)CCC12C (stereo unspecified),.,.,.,64,-,CXCR6 confirm=53
N#Cc1c(/N=C/c2ccc(O)cc2O)sc2c1C1CCN2CC1,-,42,-,-,-,APJ antag conf=-
O=c1c(C=NCc2cccs2)c(O)n(C2CCCCC2)c(=O)n1C1CCCCC1,-,-,-,-,44,EBI2 antag conf=-;EBI2 agonist=-;bGal cs=-
N#CC1c2ccccc2-n2nncc2CN1Cc1cc(Cl)cc(Cl)c1 (stereo unspecified),.,.,-,-,43,
SMILES,APJ agonist,APJ antagonist,CCR6 antagonist,CXCR6 block,EBI2 antag,others
Cc1ccc(N2C(=O)NC(=O)/C(=C/C=C/c3ccco3)C2=O)cc1,-,-,53,-,45,
CCOC(=O)[C@]12Cc3c(cc(OC)c(OC)c3OC)[C@H]1N(C(C)C)C(=O)c1cc(OC)ccc12,.,.,.,-,-,
O=C(COc1ccc2ccc(=O)oc2c1)N1CCC(C(=O)O)(c2ccccc2)CC1,-,-,-,-,-,
O=C1NC(=O)N(c2ccccc2)C(=O)/C1=C\C=C\c1ccccc1,-,-,-,53,-,
COc1ccc(-n2nnnc2C(c2cccc3ccccc23)N2CCC3(CC2)C(=O)NCN3c2ccccc2)cc1 (stereo unspecified),.,.,.,-,-,
CC1C(=O)CC2(C(C)C)CC12 (stereo unspecified),.,.,.,-,-,
CCOC(=O)[C@]12Cc3cc4ccccc4cc3[C@H]1N(Cc1ccccc1)C(=O)c1ccccc12,.,.,.,-,-,
CCOC(=O)[C@]12Cc3ccc4ccccc4c3[C@H]1N(Cc1ccccc1)C(=O)c1ccccc12,.,.,.,-,-,
C[C@]1(O)CCC2C3CC[C@H]4C[C@@H](OC(=O)[C@@H](N)CCCCN)CC[C@]4(C)C3CC[C@@]21C (stereo partly specified),.,.,.,-,-,
COc1ccc(O)c2c(=O)c3c(OC)cc4c(c3oc12)C1C=COC1O4 (stereo unspecified),-,-,-,-,53,
CC(=O)OC1C(O)C2=C3C4(C)C1C(C)(C)C(=O)CC4C3(O)C(OC(C)=O)C1(CC1C)C2=O (stereo unspecified),.,.,.,-,-,
Oc1ccc2c3c1OC1c4[nH]c5ccccc5c4C[C@@]4(O)C(C2)N(CC2CC2)CC[C@]314 (stereo partly specified),-,-,-,-,-,
O=C1/C(=C/c2ccccc2)C[C@@]2(O)[C@H]3Cc4ccc(O)c5c4[C@@]2(CCN3CC2CC2)C1O5 (stereo partly specified),-,56,80,58,55,APJ antag conf=93
CCOC(=O)c1cc2cc(OC)ccc2n1C1CCN(Cc2ccccc2)CC1,.,.,.,-,-,
CCOC(=O)[C@]12Cc3cc(Cl)ccc3[C@H]1N(C1CCCCC1)C(=O)c1ccccc12,.,.,.,-,76,
CCC1CCCCN1CC(=O)c1ccc(OC(F)F)cc1 (stereo unspecified),-,44,-,-,-,APJ antag conf=52
